# Active and inactive are the calls of the source. The calls are words filed in the database; no cut-off is given here.
# How the values were obtained:
# [1] = molecular target: T1, Metabotropic glutamate receptor 2 (Homo sapiens, UniProt Q14416); test: Displacement of [3H]JNJ-46281222 from human metabotropic glutamate receptor 2 expressed in CHOK1 cell membranes assessed as association rate constant measured every 30 sec for 120 mins by scintillation proximity assay
# Summary of the method: (§1)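 For the SPA competition association, CHO-K1_hmGlu2 membranes (20 µg) were pre-coupled 30 min to WGA SPA beads, then mixed with 6 nM [3H]JNJ-46281222, competitor and 1 mM glutamate. Counts were read every 30 s for 120 min at 28°C.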
# Target sequence in this assay (Q14416 19-872 limits assumed): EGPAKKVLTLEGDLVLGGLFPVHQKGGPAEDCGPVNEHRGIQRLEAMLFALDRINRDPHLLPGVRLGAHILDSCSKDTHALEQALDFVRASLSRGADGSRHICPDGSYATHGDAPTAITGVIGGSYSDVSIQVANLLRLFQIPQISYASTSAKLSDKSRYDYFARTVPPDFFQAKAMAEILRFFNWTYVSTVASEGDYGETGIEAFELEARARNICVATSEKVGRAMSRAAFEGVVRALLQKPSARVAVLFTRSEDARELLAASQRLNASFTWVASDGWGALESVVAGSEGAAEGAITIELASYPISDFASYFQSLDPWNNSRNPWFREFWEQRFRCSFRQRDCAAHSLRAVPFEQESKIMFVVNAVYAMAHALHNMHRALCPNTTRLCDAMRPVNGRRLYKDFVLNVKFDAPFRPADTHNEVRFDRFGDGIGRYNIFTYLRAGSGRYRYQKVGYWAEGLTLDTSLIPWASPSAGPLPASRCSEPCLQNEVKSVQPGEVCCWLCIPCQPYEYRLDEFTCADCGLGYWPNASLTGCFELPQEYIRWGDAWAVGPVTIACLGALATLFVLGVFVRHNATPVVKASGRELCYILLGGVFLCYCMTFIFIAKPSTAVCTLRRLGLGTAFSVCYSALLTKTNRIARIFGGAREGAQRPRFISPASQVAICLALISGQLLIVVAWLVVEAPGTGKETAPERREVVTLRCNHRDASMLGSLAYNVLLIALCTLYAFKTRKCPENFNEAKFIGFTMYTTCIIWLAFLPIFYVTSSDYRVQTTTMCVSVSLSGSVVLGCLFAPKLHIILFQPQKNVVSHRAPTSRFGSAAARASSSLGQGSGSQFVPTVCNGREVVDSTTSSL
# [2] = molecular target: T1, Metabotropic glutamate receptor 2; test: Displacement of [3H]JNJ-46281222 from human metabotropic glutamate receptor 2 expressed in CHOK1 cell membranes assessed as dissociation rate constant measured every 30 sec for 120 mins by scintillation proximity assay; summary of the method: as §1
# Target sequence in this assay (Q14416 19-872 limits assumed): as above
# [3] = molecular target: T1, Metabotropic glutamate receptor 2; test: Displacement of [3H]JNJ-46281222 from human metabotropic glutamate receptor 2 expressed in CHOK1 cell membranes assessed as residence time measured every 30 sec for 120 mins by scintillation proximity assay; summary of the method: as §1
# Target sequence in this assay (Q14416 19-872 limits assumed): as above
# [4] = molecular target: T1, Metabotropic glutamate receptor 2; test: Binding affinity to human metabotropic glutamate receptor 2 expressed in CHOK1 cell membranes by scintillation proximity assay
# Target sequence in this assay (Q14416 whole entry): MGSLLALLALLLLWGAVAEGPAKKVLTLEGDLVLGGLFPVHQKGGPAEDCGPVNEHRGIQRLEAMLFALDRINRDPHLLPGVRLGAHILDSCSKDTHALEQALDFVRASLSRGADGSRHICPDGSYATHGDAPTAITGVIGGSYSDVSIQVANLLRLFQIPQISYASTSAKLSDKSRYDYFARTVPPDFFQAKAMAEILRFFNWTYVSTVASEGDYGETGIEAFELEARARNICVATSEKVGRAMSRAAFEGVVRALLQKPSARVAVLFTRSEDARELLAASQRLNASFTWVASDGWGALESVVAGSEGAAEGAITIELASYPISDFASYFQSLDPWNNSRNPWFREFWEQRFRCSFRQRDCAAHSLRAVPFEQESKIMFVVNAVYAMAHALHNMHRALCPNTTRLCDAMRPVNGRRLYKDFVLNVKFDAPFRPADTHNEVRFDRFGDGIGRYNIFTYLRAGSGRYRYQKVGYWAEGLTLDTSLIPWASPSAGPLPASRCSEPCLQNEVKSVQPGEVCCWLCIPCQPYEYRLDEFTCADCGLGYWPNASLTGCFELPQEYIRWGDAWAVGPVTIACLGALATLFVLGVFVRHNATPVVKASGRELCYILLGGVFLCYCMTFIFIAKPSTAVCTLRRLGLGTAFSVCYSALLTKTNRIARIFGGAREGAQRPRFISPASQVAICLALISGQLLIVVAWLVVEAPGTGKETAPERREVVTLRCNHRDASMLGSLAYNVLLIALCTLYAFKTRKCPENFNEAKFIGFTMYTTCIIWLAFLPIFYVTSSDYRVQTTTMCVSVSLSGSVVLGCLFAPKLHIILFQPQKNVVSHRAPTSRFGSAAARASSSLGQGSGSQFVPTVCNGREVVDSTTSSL
# [5] = molecular target: T1, Metabotropic glutamate receptor 2; test: Positive allosteric modulation of human metabotropic glutamate receptor 2 expressed in CHOK1 cell membranes assessed as increase in glutamate-induced [35S]GTPgammaS binding preincubated for 30 mins followed by [35S]GTPgammaS addition measured after 30 mins by Topcount scintillation counting method; type: functional
# Target sequence in this assay (Q14416 whole entry): as above
# [6] = molecular target: T1, Metabotropic glutamate receptor 2; test: Displacement of [3H]-JNJ46281222 from human metabotropic glutamate receptor 2 expressed in CHOK1 cell membranes after 60 mins by microbeta counting analysis
# Target sequence in this assay (Q14416 whole entry): as above
# [7] = molecular target: Metabotropic glutamate receptor 1 (Homo sapiens) (UniProt Q13255); test: Agonist activity at human metabotropic glutamate receptor 1 expressed in HEK293 cells assessed as induction of Ca2+ internalization after 1 hr by fluo-4-AM dye based fluorescence assay; type: functional, cell-based
# [8] = molecular target: Metabotropic glutamate receptor 1 (Homo sapiens) (UniProt Q13255); test: Antagonist activity at human metabotropic glutamate receptor 1 expressed in HEK293 cells assessed as inhibition of glutamate-induced Ca2+ internalization after 1 hr by fluo-4-AM dye based fluorescence assay; type: functional, cell-based
# [9] = molecular target: Metabotropic glutamate receptor 3 (Homo sapiens) (UniProt Q14832); test: Agonist activity at human metabotropic glutamate receptor 3 expressed in HEK293 cells assessed as induction of Ca2+ internalization after 1 hr by fluo-4-AM dye based fluorescence assay; type: functional, cell-based
# [10] = molecular target: Metabotropic glutamate receptor 3 (Homo sapiens) (UniProt Q14832); test: Antagonist activity at human metabotropic glutamate receptor 3 expressed in HEK293 cells assessed as inhibition of glutamate-induced Ca2+ internalization after 1 hr by fluo-4-AM dye based fluorescence assay; type: functional, cell-based
# [11] = molecular target: Metabotropic glutamate receptor 5 (Homo sapiens) (UniProt P41594); test: Agonist activity at human metabotropic glutamate receptor 5 expressed in HEK293 cells assessed as induction of Ca2+ internalization after 1 hr by fluo-4-AM dye based fluorescence assay; type: functional, cell-based
# [12] = molecular target: Metabotropic glutamate receptor 5 (Homo sapiens) (UniProt P41594); test: Antagonist activity at human metabotropic glutamate receptor 5 expressed in HEK293 cells assessed as inhibition of glutamate-induced Ca2+ internalization after 1 hr by fluo-4-AM dye based fluorescence assay; type: functional, cell-based
# [13] = molecular target: Metabotropic glutamate receptor 5 (Homo sapiens) (UniProt P41594); test: Positive allosteric modulation of human metabotropic glutamate receptor 5 expressed in HEK293 cells assessed as induction of Ca2+ […] after 1 hr in the presence of glutamate by fluo-4-AM dye based fluorescence assay; type: functional, cell-based
# [14] = molecular target: Metabotropic glutamate receptor 7 (Homo sapiens) (UniProt Q14831); test: Agonist activity at human metabotropic glutamate receptor 7 expressed in HEK293 cells assessed as induction of Ca2+ internalization after 1 hr by fluo-4-AM dye based fluorescence assay; type: functional, cell-based
# [15] = molecular target: Metabotropic glutamate receptor 7 (Homo sapiens) (UniProt Q14831); test: Antagonist activity at human metabotropic glutamate receptor 7 expressed in HEK293 cells assessed as inhibition of glutamate-induced Ca2+ internalization after 1 hr by fluo-4-AM dye based fluorescence assay; type: functional, cell-based
# [16] = molecular target: Metabotropic glutamate receptor 8 (Homo sapiens) (UniProt O00222); test: Agonist activity at human metabotropic glutamate receptor 8 expressed in HEK293 cells assessed as induction of Ca2+ internalization after 1 hr by fluo-4-AM dye based fluorescence assay; type: functional, cell-based
# [17] = molecular target: Metabotropic glutamate receptor 8 (Homo sapiens) (UniProt O00222); test: Antagonist activity at human metabotropic glutamate receptor 8 expressed in HEK293 cells assessed as inhibition of glutamate-induced Ca2+ internalization after 1 hr by fluo-4-AM dye based fluorescence assay; type: functional, cell-based
# [18] = molecular target: Metabotropic glutamate receptor 4 (Homo sapiens) (UniProt Q14833); test: Agonist activity at human metabotropic glutamate receptor 4 assessed as increase in [35S]GTPgammaS binding preincubated for 30 mins followed by [35S]GTPgammaS addition measured after 30 mins by Topcount scintillation counting method; type: functional
# [19] = molecular target: Metabotropic glutamate receptor 4 (Homo sapiens) (UniProt Q14833); test: Antagonist activity at human metabotropic glutamate receptor 4 assessed as inhibition of glutamate-induced [35S]GTPgammaS binding preincubated for 30 mins followed by [35S]GTPgammaS addition measured after 30 mins by Topcount scintillation counting method; type: functional
# [20] = molecular target: Metabotropic glutamate receptor 6 (Rattus norvegicus) (UniProt P35349); test: Agonist activity at rat metabotropic glutamate receptor 6 expressed in CHO cell membranes assessed as increase in [35S]GTPgammaS binding preincubated for 30 mins followed by [35S]GTPgammaS addition measured after 30 mins by Topcount scintillation counting method; type: functional
# [21] = molecular target: Metabotropic glutamate receptor 6 (Rattus norvegicus) (UniProt P35349); test: Antagonist activity at rat metabotropic glutamate receptor 6 expressed in CHO cell membranes assessed as inhibition of glutamate-induced [35S]GTPgammaS binding preincubated for 30 mins followed by [35S]GTPgammaS addition measured after 30 mins by Topcount scintillation counting method; type: functional
# [22] = molecular target: T1, Metabotropic glutamate receptor 2; test: Positive allosteric modulation of human metabotropic glutamate receptor 2 expressed in CHOK1 cells assessed as cellular impedance measured for 20 mins with 15 sec time interval followed by 40 mins with 5 mins time interval and subsequently measured with 15 mins time interval in presence of endogenous glutamate levels by RTCA; type: cell-based
# Summary of the method: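 Whole-cell impedance (Cell Index) in CHO-K1_hmGlu2 cells, 40,000/well, 18 h at 37°C before compound addition. Endogenous glutamate was about 90 µM. […] Three experiments in duplicate.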
# Target sequence in this assay (Q14416 whole entry): as above
# [23] = molecular target: T1, Metabotropic glutamate receptor 2; test: Positive allosteric modulation of human metabotropic glutamate receptor 2 expressed in CHOK1 cells assessed as cellular impedance at 600 nM incubated for 5mins followed by compound washout in presence of endogenous glutamate levels by RTCA; type: cell-based
# Target sequence in this assay (Q14416 19-872 limits assumed): as the sequence (Q14416 19-872 limits assumed) above
# [24] = molecular target: T1, Metabotropic glutamate receptor 2; test: Positive allosteric modulation of human metabotropic glutamate receptor 2 expressed in CHOK1 cells assessed as cellular impedance response by label-free xCELLigence assay
# Target sequence in this assay (Q14416 19-872 limits assumed): as above
# Rattus norvegicus [25] = test: In vivo positive allosteric modulation of metabotropic glutamate receptor 2 in Sprague-Dawley rat assessed as reduction in REM at 10 mg/kg, po measured for 24 consecutive 5 mins period; type: functional, organism-based
# Summary of the method: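 Sprague-Dawley rats (n=8 per group) received single oral doses of 1, 3 or 10 mg/kg or 20% CD vehicle. REM sleep was scored in 24 consecutive 5-min bins over the first 2 h. Comparison was by mixed-model ANOVA.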
# Rattus norvegicus [26] = test: Effect on total sleep in Sprague-Dawley rat at 1 to 10 mg/kg, po measured for 2 hrs; type: ADME, organism-based; conditions: in vivo
# Brain = test: Unbound concentration in Sprague-Dawley rat brain at 10 mg/kg, po measured after 1 hr; type: ADME, organism-based; conditions: in vivo
# [27] = molecular target: T1, Metabotropic glutamate receptor 2; test: Positive allosteric modulation of human metabotropic glutamate receptor 2 expressed in CHOK1 cells assessed as cellular impedance at 60 nM incubated for 5mins followed by compound washout in presence of endogenous glutamate levels by RTCA; type: cell-based
# Target sequence in this assay (Q14416 19-872 limits assumed): as above
# [28] = molecular target: T1, Metabotropic glutamate receptor 2; test: Displacement of [3H]-JNJ46281222 from human metabotropic glutamate receptor 2 expressed in CHOK1 cell membranes after 60 mins by liquid scintillation counting method
# Target sequence in this assay (Q14416 whole entry): as the sequence (Q14416 whole entry) above
# Chain of Metabotropic glutamate receptor 5 (Homo sapiens) (P41594 21-1212 limits assumed): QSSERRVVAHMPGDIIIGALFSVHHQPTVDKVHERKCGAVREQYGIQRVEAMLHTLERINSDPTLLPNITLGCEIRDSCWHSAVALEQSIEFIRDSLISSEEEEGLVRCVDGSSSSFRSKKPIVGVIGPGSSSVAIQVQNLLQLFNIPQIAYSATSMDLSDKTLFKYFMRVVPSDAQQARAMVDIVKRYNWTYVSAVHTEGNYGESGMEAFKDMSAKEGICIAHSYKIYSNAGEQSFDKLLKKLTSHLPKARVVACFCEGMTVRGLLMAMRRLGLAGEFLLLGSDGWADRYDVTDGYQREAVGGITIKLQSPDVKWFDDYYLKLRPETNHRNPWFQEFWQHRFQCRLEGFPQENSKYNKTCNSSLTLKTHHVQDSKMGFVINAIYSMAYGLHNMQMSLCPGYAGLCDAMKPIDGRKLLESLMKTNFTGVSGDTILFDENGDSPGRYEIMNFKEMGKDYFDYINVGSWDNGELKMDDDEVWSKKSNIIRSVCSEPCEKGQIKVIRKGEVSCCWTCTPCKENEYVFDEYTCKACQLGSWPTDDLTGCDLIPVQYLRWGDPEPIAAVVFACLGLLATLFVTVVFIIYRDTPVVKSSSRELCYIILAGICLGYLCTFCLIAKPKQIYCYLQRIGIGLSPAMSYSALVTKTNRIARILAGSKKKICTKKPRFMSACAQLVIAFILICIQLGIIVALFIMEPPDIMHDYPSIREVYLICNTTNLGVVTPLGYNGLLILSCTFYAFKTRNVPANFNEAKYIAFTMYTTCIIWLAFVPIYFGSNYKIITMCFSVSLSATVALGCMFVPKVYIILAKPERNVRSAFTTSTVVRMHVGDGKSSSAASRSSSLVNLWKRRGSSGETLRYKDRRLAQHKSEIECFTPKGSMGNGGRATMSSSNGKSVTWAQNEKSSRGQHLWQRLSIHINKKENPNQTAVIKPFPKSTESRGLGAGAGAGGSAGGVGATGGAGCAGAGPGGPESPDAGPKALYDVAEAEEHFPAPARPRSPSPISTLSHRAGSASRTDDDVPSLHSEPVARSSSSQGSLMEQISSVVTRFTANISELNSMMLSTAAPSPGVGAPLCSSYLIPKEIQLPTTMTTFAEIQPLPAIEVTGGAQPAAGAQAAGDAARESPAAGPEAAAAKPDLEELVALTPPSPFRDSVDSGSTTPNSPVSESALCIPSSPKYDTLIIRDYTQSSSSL
# Chain of Metabotropic glutamate receptor 3 (Homo sapiens) (Q14832 23-879 limits assumed): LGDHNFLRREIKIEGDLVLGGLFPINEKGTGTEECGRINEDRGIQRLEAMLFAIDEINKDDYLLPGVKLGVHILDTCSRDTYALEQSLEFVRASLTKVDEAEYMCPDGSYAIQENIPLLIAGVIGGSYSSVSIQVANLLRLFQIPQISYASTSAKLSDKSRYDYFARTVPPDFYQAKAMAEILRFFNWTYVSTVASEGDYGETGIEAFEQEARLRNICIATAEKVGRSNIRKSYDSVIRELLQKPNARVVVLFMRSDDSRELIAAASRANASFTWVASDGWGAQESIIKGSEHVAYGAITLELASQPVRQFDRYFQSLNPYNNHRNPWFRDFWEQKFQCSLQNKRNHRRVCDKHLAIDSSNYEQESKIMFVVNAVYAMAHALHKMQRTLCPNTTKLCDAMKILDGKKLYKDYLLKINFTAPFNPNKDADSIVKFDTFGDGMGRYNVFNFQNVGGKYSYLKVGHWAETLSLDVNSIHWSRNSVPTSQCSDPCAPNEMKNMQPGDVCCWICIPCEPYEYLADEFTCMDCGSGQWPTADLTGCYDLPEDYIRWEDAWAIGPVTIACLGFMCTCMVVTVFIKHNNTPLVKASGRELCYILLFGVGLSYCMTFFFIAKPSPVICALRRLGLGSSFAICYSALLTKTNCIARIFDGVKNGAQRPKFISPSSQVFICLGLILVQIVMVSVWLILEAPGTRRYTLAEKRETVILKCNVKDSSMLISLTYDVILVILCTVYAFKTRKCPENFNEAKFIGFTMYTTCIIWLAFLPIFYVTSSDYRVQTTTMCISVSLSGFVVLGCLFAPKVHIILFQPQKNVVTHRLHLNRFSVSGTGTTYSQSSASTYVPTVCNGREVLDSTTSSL
# Chain of Metabotropic glutamate receptor 7 (Homo sapiens) (Q14831 whole entry): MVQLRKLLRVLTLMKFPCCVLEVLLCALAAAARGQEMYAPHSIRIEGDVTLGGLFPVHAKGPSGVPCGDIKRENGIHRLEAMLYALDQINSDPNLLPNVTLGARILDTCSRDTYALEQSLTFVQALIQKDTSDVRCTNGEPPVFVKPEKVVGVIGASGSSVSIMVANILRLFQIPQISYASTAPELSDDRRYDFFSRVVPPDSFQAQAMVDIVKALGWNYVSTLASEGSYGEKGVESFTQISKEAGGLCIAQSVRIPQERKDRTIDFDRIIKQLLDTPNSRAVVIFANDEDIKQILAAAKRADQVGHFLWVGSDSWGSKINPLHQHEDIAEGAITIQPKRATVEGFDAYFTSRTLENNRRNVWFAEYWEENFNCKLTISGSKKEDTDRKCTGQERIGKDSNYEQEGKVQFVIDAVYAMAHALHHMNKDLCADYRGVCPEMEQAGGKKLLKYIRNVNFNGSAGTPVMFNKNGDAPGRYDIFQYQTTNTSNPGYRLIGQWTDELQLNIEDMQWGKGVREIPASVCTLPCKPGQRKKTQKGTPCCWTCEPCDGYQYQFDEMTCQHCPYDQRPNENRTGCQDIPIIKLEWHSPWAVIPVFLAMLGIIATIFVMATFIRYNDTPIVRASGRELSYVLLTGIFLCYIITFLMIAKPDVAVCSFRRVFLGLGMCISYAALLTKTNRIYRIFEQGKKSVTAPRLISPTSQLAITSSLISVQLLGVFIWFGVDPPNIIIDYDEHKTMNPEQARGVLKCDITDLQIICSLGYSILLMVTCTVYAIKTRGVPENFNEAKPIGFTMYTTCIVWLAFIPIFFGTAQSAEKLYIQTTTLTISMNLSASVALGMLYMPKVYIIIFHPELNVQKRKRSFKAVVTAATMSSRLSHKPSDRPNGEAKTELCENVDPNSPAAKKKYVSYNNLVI
SMILES,K [1],K [2] [min⁻¹],TIME [3] [h],Kd [4] [nM],EC50 [5] [nM],Ki [6] [nM],EC50 [22] [nM],EC80 [24] [nM],Activity (Rattus norvegicus [25]),Activity (Rattus norvegicus [26]),Drug uptake(free) (Brain) [ng/g],further results
FC(F)(F)c1c(-c2ccc(OC3CCOCC3)c(Cl)c2)ccn2c(CC3CC3)nnc12,2 ×10⁷ /M/min,0.241,0.0683,12.3,38,5.25,89.1,600,–,–,–,Activity [7]: inactive; inhibition [8]: inactive; Activity [9]: inactive; inhibition [10]: inactive; Activity [11]: inactive; inhibition [12]: inactive; Activity [13]: inactive; Activity [14]: inactive; inhibition [15]: inactive; Activity [16]: inactive; inhibition [17]: inactive; Activity [18]: inactive; inhibition [19]: inactive; Activity [20]: inactive; inhibition [21]: inactive; Activity [23]: inactive
Cc1ccc(Oc2ccc(-c3ccn4c(CC5CC5)nnc4c3C(F)(F)F)cc2F)c(C)n1,1.3 ×10⁷ /M/min,0.033,0.502,2.5,8.71,2.57,–,–,Active,Non-Toxic,5,–
O[C@]1(C2CC2)CC[C@H](Nc2ccc(-c3ccn4c(CC5CC5)nnc4c3C(F)(F)F)cc2Cl)CC1,1.4 ×10⁷ /M/min,0.02,0.825,1.5,1.12,0.891,11.2,60,–,–,–,Activity [27]: Active
Fc1cc(-c2ccn3c(CC4CC4)nnc3c2C(F)(F)F)ccc1Oc1ccnc(C2CC2)c1,2.2 ×10⁷ /M/min,0.189,0.0883,8.6,18.6,3.63,–,–,Active,Non-Toxic,3.5,–
CC(C)C(=O)c1ccc(OCc2ccc(CNC(=O)c3cn(C)cn3)cc2)c(C(F)(F)F)c1O,1.2 ×10⁶ /M/min,0.12,0.14,100,107,–,–,–,–,–,–,Ki [28]: 79.4 nM
COc1ccc(CNc2ccc(-c3ccn4c(CC5CC5)nnc4c3C(F)(F)F)cc2)cn1,3.4 ×10⁷ /M/min,0.069,0.243,2,15.1,3.16,–,–,–,–,–,–
